From ChEMBL document CHEMBL1152198, “C-2-aryl O-substituted HI-236 derivatives as non-nucleoside HIV-1 reverse-transcriptase inhibitors” (Bioorg Med Chem, 2008)

Key:
MT2 [1] = experiment: Cytotoxicity against HIV1 Y181C mutant infected human MT2 cells after 5 days by MTT assay; type: cell-based; details: mt2, 120 h
Outline: (§1)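 Infected (Y181C, MOI 0.1) or mock-infected MT-2 cells at 1×10^5 cells/mL exposed 5 days to graded compound concentrations in RPMI 1640/10% dFBS/kanamycin, triplicate. Viability by MTT (5 h), acidified isopropanol lysis, absorbance 595 nm. CC50 read from triplicate-mean dose-response curves as concentration reducing viable cells by 50%.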

[2] = test system: Human immunodeficiency virus 1; experiment: Antiviral activity against wild-type HIV1 3B infected in human MT2 cells assessed as inhibition of viral replication after 5 days by MTT assay; details: Human immunodeficiency virus 1, 3B, MT2, 120 h
[3] = Therapeutic index, ratio of CC50 for HIV1 Y181C mutant infected human MT2 cells to EC50 for HIV1 with reverse transcriptase Y181C mutation; type: cell-based; details: read-out: Ratio CC50/EC50
Outline: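 MT-2 cells (1×10^5 cells/mL), infected with Y181C mutant HIV-1 at MOI 0.1 or mock-infected, were cultured 5 days in RPMI 1640 with 10% dFBS and kanamycin at varying compound concentrations, in triplicate. MTT was added for 5 h, cells were lysed with acidified isopropanol, and A595 was read. EC50 (50% inhibition of viral replication) and CC50 (50% loss of viable cells) came from averaged dose-response curves.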

[4] = Therapeutic index, ratio of CC50 for human MT2 cells to EC50 for HIV1 3B; type: cell-based; details: read-out: Ratio CC50/EC50
Outline: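 MT-2 cells at 1×10^5 cells/mL, HIV-III_B or mock infection at MOI 0.1, 5 days with graded compound, triplicate; MTT read-out at 595 nm. Index computed as CC50 (mock-infected cells) over EC50 (viral replication), both from dose-response curves.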

[5] = test system: Human immunodeficiency virus 1; experiment: Antiviral activity against nevirapine-resistant HIV1 with reverse transcriptase Y181C mutation in human MT2 cells assessed as inhibition of viral replication after 5 days by MTT assay; type: functional, organism-based; details: Human immunodeficiency virus 1, MT2, 120 h
Outline: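 MT-2 cells at 1×10^5 cells/mL infected at MOI 0.1 (wild-type HIV-III_B or Y181C mutant), cultured 5 days in RPMI 1640 with 10% dFBS and kanamycin across a range of compound concentrations, triplicate wells. MTT added for 5 h, cells lysed with acidified isopropanol, A595 read. EC50 taken from dose-response curves of triplicate means as concentration inhibiting viral replication by 50%.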

[6] = biological target: Human immunodeficiency virus type 1 reverse transcriptase (Human immunodeficiency virus 1, UniProt Q72547); experiment: Inhibition of HIV1 3B reverse transcriptase
Outline: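 Steady-state single-nucleotide incorporation: 6 nM RT (active-site titrated) pre-incubated at least 15 min with 1 μM 5'-radiolabeled primer/template, then at least 15 min on ice with inhibitor (DMSO under 2%, DMSO-only control). Started with 5 μM dTTP and 10 mM MgCl2 (final), 15 min at 37 °C, EDTA quench. Products resolved on 20% denaturing PAGE; hyperbolic fit gives IC50.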

MT2 [7] = experiment: Cytotoxicity against mock-infected human MT2 cells after 5 days by MTT assay; type: cell-based; details: mt2, 120 h; outline: as §1

Row | Compound | CC50 (MT2 [1]) | EC50 [2] | selectivity ratio [3] | selectivity ratio [4] | EC50 [5] | IC50 [6] | CC50 (MT2 [7])
1 | COc1ccc(OC)c(CCNC(=S)Nc2ccc(Br)cn2)c1 | 18 µM | 48 nM | 15 | 21 | 1200 nM | 28 nM | 1 µM
2 | C#CCCOc1ccc(OC)cc1CCNC(=S)Nc1ccc(Br)cn1 | 4 µM | 26 nM | > 20 | 38 | < 200 nM | 3.8 nM | 1 µM
3 | COC(=O)COc1ccc(OC)cc1CCNC(=S)Nc1ccc(Br)cn1 | – | 12000 nM | – | 4 | – | 100 nM | 48 µM
4 | C=CCOc1ccc(OC)cc1CCNC(=S)Nc1ccc(Br)cn1 | – | 200 nM | – | 55 | – | – | 11 µM
5 | COc1ccc(OCc2ccccc2)c(CCNC(=S)Nc2ccc(Br)cn2)c1 | – | 220 nM | – | 18 | – | – | 4 µM
6 | COc1ccc(OCCO)c(CCNC(=S)Nc2ccc(Br)cn2)c1 | – | 12 nM | – | 83 | – | 19 nM | 1 µM
7 | COc1ccc(OCCCO)c(CCNC(=S)Nc2ccc(Br)cn2)c1 | – | 98 nM | – | 94 | – | 24 nM | 8.5 µM
8 | C#CCOCCOCCOc1ccc(OC)cc1CCNC(=S)Nc1ccc(Br)cn1 | – | 390 nM | – | 17 | – | – | 6.8 µM
9 | COc1ccc(OCCCC#N)c(CCNC(=S)Nc2ccc(Br)cn2)c1 | – | 50 nM | – | 76 | – | – | 3.8 µM
10 | C#CCCCOc1ccc(OC)cc1CCNC(=S)Nc1ccc(Br)cn1 | – | 250 nM | – | 40 | – | 27 nM | 10 µM
11 | CC#CCOc1ccc(OC)cc1CCNC(=S)Nc1ccc(Br)cn1 | – | 270 nM | – | 74 | – | – | 20 µM
12 | COc1ccc(OCC#N)c(CCNC(=S)Nc2ccc(Br)cn2)c1 | – | 120 nM | – | 46 | – | – | 5.5 µM
13 | C#CCOCCOc1ccc(OC)cc1CCNC(=S)Nc1ccc(Br)cn1 | – | 95 nM | – | – | – | 41 nM | 9.5 µM
14 | CCCOc1ccc(OC)cc1CCNC(=S)Nc1ccc(Br)cn1 | – | 95 nM | – | 1 | – | – | 0.1 µM
15 | C#CCOc1ccc(OC)cc1CCNC(=S)Nc1ccc(Br)cn1 | – | 52 nM | – | 2 | – | – | 0.1 µM
16 | COc1ccc(OCCOCc2ccccc2)c(CCNC(=S)Nc2ccc(Br)cn2)c1 | – | 2000 nM | – | 3 | – | – | 5.8 µM
